Data reported in ChEMBL document CHEMBL1129691, “Synthesis and structure-DNA binding relationship analysis of DNA triple-helix specific intercalators” (J Med Chem, 1996).

Experiments:
Nucleic Acid [1] = assay: Temperature (delta Tm) for DNA duplex denaturation evaluated by thermal melting; assay type: nucleic-acid assay
Method in brief: (§1)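 Thermal melting in PIPES buffer (0.01 M PIPES, 0.001 M EDTA, 0.2 M NaCl, pH 7.0). Duplex poly(dA·dT) and triplex poly(dT·dA·dT) are formed by adding DNA stock to buffer. Compound is added at a molar ratio of 0.3 per nucleic acid base (saturating). ΔTm = Tm(complex) − Tm(free DNA), estimated error ±0.5 °C.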

Nucleic Acid [2] = assay: Temperature (delta Tm) for DNA triplex to duplex and single stranded transitions [Poly(dT.dA.dT) to Poly(dA.dT) and Poly(dT)]; assay type: nucleic-acid assay; method in brief: as §1
[3] = PKa value of the N in quinoline ring is determined in 1-cm UV cell titreated with HCl or NaOH; assay type: physicochemical; conditions: buffer
Method in brief: (§2)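 UV-monitored pH titration with HCl or NaOH. Sample is dihydrobromide salt or free base (0.01 mM) in nanopure water with NaCl (4 mM) and EDTA (0.1 mM). UV-vis spectra (220-450 nm) recorded after each addition. pH range spans at least 2 units either side of pKa, at least two points per pH unit. Absorbance at the wavelength of greatest change is normalized and plotted against pH.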

[4] = PKa value of the side chain terminal amino is determined in 1-cm UV cell titreated with HCl or NaOH; assay type: physicochemical; conditions: buffer; method in brief: as §2

## CNCCN(C)c1cc(-c2ccc3c(c2)Nc2ccccc2S3)nc2ccccc12
Nucleic Acid [1]
  ΔTm: 1.5 °C
Nucleic Acid [2]
  ΔTm: 20.8 °C

## CNCCN(C)c1cc(-c2ccc3ccccc3c2)nc2ccccc12
[3]
  pKa: 6.2
Nucleic Acid [1]
  ΔTm: 0.2 °C
[4]
  pKa: > 8
Nucleic Acid [2]
  ΔTm: 24.1 °C

## CN(C)CCNc1cc(-c2ccccc2)nc2ccccc12
Nucleic Acid [1]
  ΔTm: 0.3 °C
Nucleic Acid [2]
  ΔTm: 11.9 °C

## CN(C)CCN(C)c1cc(-c2cccs2)nc2ccccc12
Nucleic Acid [1]
  ΔTm: 0 °C
Nucleic Acid [2]
  ΔTm: 3 °C

## CN1CCN(c2cc(-c3ccc4c(ccc5ccccc54)c3)nc3ccccc23)CC1
Nucleic Acid [1]
  ΔTm: 0.3 °C
Nucleic Acid [2]
  ΔTm: 18.6 °C

## CN(C)CCNc1cc(-c2ccc3c(c2)Nc2ccccc2S3)nc2ccccc12
Nucleic Acid [1]
  ΔTm: 2.4 °C
Nucleic Acid [2]
  ΔTm: 33.1 °C

## Cc1ccc2cc(-c3cc(N4CCN(C)CC4)c4ccccc4n3)ccc2c1
Nucleic Acid [1]
  ΔTm: 0.4 °C
Nucleic Acid [2]
  ΔTm: 15.5 °C

## CN1CCN(c2cc(-c3ccc4ccccc4c3)nc3ccccc23)CC1
[3]
  pKa: 5.6
Nucleic Acid [1]
  ΔTm: 0.4 °C
[4]
  pKa: > 8
Nucleic Acid [2]
  ΔTm: 19.1 °C

## Cc1ccc2cc(-c3cc(NCCN(C)C)c4ccccc4n3)ccc2c1
Nucleic Acid [1]
  ΔTm: 2.2 °C
Nucleic Acid [2]
  ΔTm: 32.9 °C

## CN(C)CCNc1cc(-c2cccc3ccccc23)nc2ccccc12
Nucleic Acid [1]
  ΔTm: 0.1 °C
Nucleic Acid [2]
  ΔTm: 1.9 °C

## CN(C)CCNc1cc(-c2cccs2)nc2ccccc12
Nucleic Acid [1]
  ΔTm: 0.7 °C
Nucleic Acid [2]
  ΔTm: 9.4 °C

## CN(C)CCNc1cc(-c2ccc3ccccc3c2)nc2ccccc12
[3]
  pKa: 7.1
Nucleic Acid [1]
  ΔTm: 5.5 °C
[4]
  pKa: > 8
Nucleic Acid [2]
  ΔTm: 35.6 °C

## CNCCN(C)c1cc(-c2ccc3cc(C)ccc3c2)nc2ccccc12
Nucleic Acid [1]
  ΔTm: 0.5 °C
Nucleic Acid [2]
  ΔTm: 23 °C

## CN(C)CCN(C)C(=O)c1cc(-c2ccc3ccccc3c2)nc2ccccc12
Nucleic Acid [1]
  ΔTm: 0 °C
Nucleic Acid [2]
  ΔTm: 2.1 °C

## CN1CCN(c2cc(-c3ccccc3)nc3ccccc23)CC1
Nucleic Acid [1]
  ΔTm: 0 °C
Nucleic Acid [2]
  ΔTm: 3.2 °C

## Cc1ccc2cc(-c3cc(N(C)CCN(C)C)c4ccccc4n3)ccc2c1
Nucleic Acid [1]
  ΔTm: 0.4 °C
Nucleic Acid [2]
  ΔTm: 19 °C

## CN(C)CCNc1cc(-c2ccc3c(ccc4ccccc43)c2)nc2ccccc12
Nucleic Acid [1]
  ΔTm: 5.2 °C
Nucleic Acid [2]
  ΔTm: 35.3 °C

## CN(C)CCSc1cc(-c2ccc3ccccc3c2)nc2ccccc12
[3]
  pKa: 4.4
Nucleic Acid [1]
  ΔTm: 0.2 °C
[4]
  pKa: > 8
Nucleic Acid [2]
  ΔTm: 18.6 °C
